Activity calls are given as the source filed them. The calls are words filed in the database; no cut-off is given here.
Tests used:
[1] = target: T1, Luciferin 4-monooxygenase (Photinus pyralis, UniProt P08659); assay: (§1) Inhibition of Photinus pyralis luciferase by BrightGlo reporter gene assay
How it was run: (§2)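 5 nM purified P. pyralis luciferase in SteadyGlo or BrightGlo reporter-gene reagent; no extra ATP or D-luciferin added. 1536-well luminescence. Curves from 16 two-fold concentrations in duplicate, repeated on two or three separate days.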

[2] = target: T1, Luciferin 4-monooxygenase; assay: Inhibition of Photinus pyralis luciferase
[3] = target: T1, Luciferin 4-monooxygenase; assay: (§3) Inhibition of Photinus pyralis luciferase by Steady-Glo reporter gene assay; how it was run: as §2
[4] = target: T1, Luciferin 4-monooxygenase; assay: Inhibition of Photinus pyralis luciferase by Easy lite assay
How it was run: (§4)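 Detection by 2 µL of EasyLite or Kinase-Glo reagent (Kinase-Glo containing P. pennsylvanica luciferase). 1536-well luminescence. 16 two-fold concentrations, duplicate wells, repeated on two or three days.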

[5] = target: T2, Luciferin 4-monooxygenase (Photuris pensylvanica, UniProt Q27757); assay: (§5) Inhibition of luciferase Photuris pennsylvanica by Promega Kinase-Glo assay; how it was run: as §4
T2 sequence (Q27757 whole entry): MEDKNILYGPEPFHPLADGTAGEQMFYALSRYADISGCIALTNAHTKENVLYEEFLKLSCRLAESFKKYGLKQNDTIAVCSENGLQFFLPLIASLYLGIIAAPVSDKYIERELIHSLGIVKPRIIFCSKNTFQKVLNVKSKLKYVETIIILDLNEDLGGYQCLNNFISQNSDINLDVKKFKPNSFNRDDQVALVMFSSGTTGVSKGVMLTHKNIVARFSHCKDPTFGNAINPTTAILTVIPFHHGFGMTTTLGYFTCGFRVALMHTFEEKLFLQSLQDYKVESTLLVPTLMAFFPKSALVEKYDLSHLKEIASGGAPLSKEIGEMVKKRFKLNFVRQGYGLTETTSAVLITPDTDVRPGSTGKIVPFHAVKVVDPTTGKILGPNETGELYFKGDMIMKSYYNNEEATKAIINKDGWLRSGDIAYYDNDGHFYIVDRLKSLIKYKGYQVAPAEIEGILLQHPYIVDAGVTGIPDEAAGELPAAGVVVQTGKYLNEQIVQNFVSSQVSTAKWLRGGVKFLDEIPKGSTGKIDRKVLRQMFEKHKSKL

[6] = target: T1, Luciferin 4-monooxygenase; assay: Inhibition of Photinus pyralis luciferase by PK-Light assay
[7] = Inhibition of Renilla reniformis luciferase
[8] = target: T3, Luciferin 4-monooxygenase (Photuris pensylvanica) (UniProt Q27757); assay: as §5; how it was run: as §4
T3 sequence (whole entry): T2 sequence (Q27757 whole entry)

[9] = target: Luciferin 4-monooxygenase (Photinus pyralis) (UniProt P08659); assay: as §1; how it was run: as §2
[10] = target: Luciferin 4-monooxygenase (Photinus pyralis) (UniProt P08659); assay: as §3; how it was run: as §2
[11] = target: Luciferin 4-monooxygenase (Photinus pyralis) (UniProt P08659); assay: Inhibition of Photinus pyralis luciferase at 0.04 uM

Sequence of Luciferin 4-monooxygenase (Photinus pyralis) (P08659 whole entry): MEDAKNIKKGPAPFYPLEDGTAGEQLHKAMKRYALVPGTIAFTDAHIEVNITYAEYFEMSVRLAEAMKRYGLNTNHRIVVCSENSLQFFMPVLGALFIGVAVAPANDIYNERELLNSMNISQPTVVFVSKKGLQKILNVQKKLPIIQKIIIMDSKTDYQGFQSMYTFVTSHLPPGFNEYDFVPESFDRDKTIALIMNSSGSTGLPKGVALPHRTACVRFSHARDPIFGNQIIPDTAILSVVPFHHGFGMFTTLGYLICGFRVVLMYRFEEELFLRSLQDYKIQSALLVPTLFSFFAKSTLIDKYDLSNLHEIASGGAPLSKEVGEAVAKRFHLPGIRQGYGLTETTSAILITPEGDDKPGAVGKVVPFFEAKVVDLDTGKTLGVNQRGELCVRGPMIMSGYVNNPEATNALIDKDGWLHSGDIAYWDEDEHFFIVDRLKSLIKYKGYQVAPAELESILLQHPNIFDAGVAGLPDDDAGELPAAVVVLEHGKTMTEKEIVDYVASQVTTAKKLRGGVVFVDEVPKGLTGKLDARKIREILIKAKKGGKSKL
T1 sequence (P08659 whole entry): as above

Compound | IC50 [1] [µM] | IC50 [2] [nM] | IC50 [3] [nM] | IC50 [4] [nM] | IC50 [5] [µM] | IC50 [6] [nM] | IC50 [7] [µM] | Activity [8] | Activity [9] | Activity [10] | inhibition [11] [%]
Clc1ccc(-c2nc(-c3ccccn3)no2)cc1Cl | 3.9 | 840 | 3300 | 1900 | 19 | 4100 | – | – | – | – | –
Clc1cccc(-c2nc(-c3ccccn3)no2)c1 | 1.2 | 500 | 1500 | 700 | 7.4 | 2100 | > 50 | – | – | – | –
Cc1cccc(/C=C/c2ccccc2)n1 | 24 | 4300 | > 100000 | 11000 | > 50 | 17000 | – | – | – | – | –
CN(C)c1ccc(/C=C2\C(=O)Nc3ccccc32)cc1 | – | – | – | – | – | – | 19 | inactive | – | – | –
CCOc1ccc(-c2cc(C(=O)N3CCC4(CC3)OCCO4)c3ccccc3n2)cc1 | – | 700 | – | 1000 | > 50 | 1400 | 11 | – | inactive | inactive | –
Cc1ccc2nc(NC(=O)c3cccs3)sc2c1 | 6.7 | 500 | 6900 | 1700 | > 50 | 1400 | – | – | – | – | –
CCOc1ccc2nc(NC(=O)c3ccoc3C)sc2c1 | 4 | 650 | 3600 | 5700 | 3.8 | 4200 | – | – | – | – | –
O=c1cc(-c2ccccc2O)oc2ccc3ccccc3c12 | 0.09 | 50 | 60 | 200 | 14 | 700 | – | – | – | – | –
O=C(/C=C\Nc1ccccn1)c1ccc(Cl)cc1 | 1.2 | 2000 | 500 | 4700 | – | 4100 | – | inactive | – | – | –
c1ccc(-c2noc(-c3ccc4ccccc4c3)n2)nc1 | 0.2 | 100 | 200 | 220 | 11.3 | 220 | 25 | – | – | – | –
O=C(N/N=C/c1ccccc1O)c1ccccc1O | 2.6 | 800 | 20000 | 3600 | – | 2500 | – | inactive | – | – | –
Cc1cccc(C#Cc2ccccc2)n1 | 30 | 4700 | > 100000 | 7400 | – | 6600 | – | inactive | – | – | –
CN1CCN(C(=O)COc2ccc(-c3nc4ccccc4s3)cc2)CC1 | 6.5 | 300 | 1000 | 400 | – | 900 | – | inactive | – | – | –
CCN(CC)c1ccc2cc(-c3nc4ccccc4[nH]3)c(=O)oc2c1 | 0.4 | 240 | 120 | 14000 | 16 | 380 | 5.3 | – | – | – | 100
CCOc1ccc(NC(=O)c2ccccc2OC)cc1 | 8.3 | 600 | > 50000 | 1500 | – | 2800 | – | inactive | – | – | –
COc1ccc2nc(NC(=O)c3ccoc3C)sc2c1 | 5.9 | 1200 | 10300 | 4500 | 3.6 | 2100 | – | – | – | – | –
CCOc1ccc(-c2cc(C(=O)N3CCN(C)CC3)c3ccccc3n2)cc1 | – | 1300 | – | 1100 | > 50 | 2400 | > 25 | – | inactive | inactive | –
CN(C)c1ccc(N/C=C\C(=O)c2ccccc2)cc1 | 0.7 | 210 | 600 | 400 | 3.2 | 600 | 11 | – | – | – | –
CCOC(=O)N1CCN(C(=O)c2cc(-c3ccc(OCC)cc3)nc3ccccc23)CC1 | – | 900 | – | 1000 | > 50 | 1400 | 20 | – | inactive | inactive | –
Cc1ccc(-c2nc(-c3ccccn3)no2)cc1Cl | 1.4 | 220 | 1600 | 800 | 22 | 2100 | – | – | – | – | –
CCOc1ccc(-c2cc(C(=O)N3CCN(c4ccccn4)CC3)c3ccccc3n2)cc1 | – | – | – | – | – | – | 11 | – | inactive | inactive | –

From ChEMBL document CHEMBL1144767, “Characterization of chemical libraries for luciferase inhibitory activity” (J Med Chem, 2008)
